INS-1E rescue = protection of INS-1E cells from cytokine death, primary screen, ATP luminescence, single point; INS-1E cytokine-induced death, 48 h; normalised: neutral wells 0, positive control 100; protection from cytokine-induced ATP loss, % at 10 µM; 20,000 tested, 0.1% active; AID 488910, 2010;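 active means mean replicate protection from cytokine-induced ATP loss at least 50% and at least 75% of replicates each reaching 50%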
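Test system: INS-1E rat cells | Quantity: 8000 cells per well | Medium: Phenol-red-free RPMI with 5% fetal bovine serum | Reagent: Cytokine cocktail of IFN-γ, TNF-α and IL-1β | Doses: One compound concentration, pin transfer | Timing: 48 h co-treatment, 10 min post-lysis read | Technique: Luminescent ATP assay (CellTiter-Glo)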
A1 apoptosis 2 = A1 inhibitors via caspase activation, primary screen, cell-based, luminescence, HTS, two replicates; MEF A1-2A-BIM cells, caspase-Glo luminescence, 3 h; percent of clofoctol response, DMSO zero; caspase activation, % (concentration not given with the values); 24,000 tested, under 10 active; in the data active means caspase activation above about 5.9%
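System: mouse embryonic fibroblasts co-expressing A1 and BIM (A1-2A-BIM), primed for A1 dependence; amount: 2500 cells/well; doses: 50 nL pinned compound; schedule: cells settled overnight, compound exposure 3 h at 37 °C, 5% CO2; detection: Caspase-Glo 3/7 luminescence, 1 h at room temperature; read-out: Caspase-3/7 activation, seen as rise in luminescence signal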
T cruzi HTS = inhibitors of intracellular Trypanosoma cruzi, primary screen, cell-based, plate reader, single point, set 2; intracellular Trypanosoma cruzi in host cells; activity score (inhibition), % at 5.01 µM; 22,000 tested, 4.9% active; AID 651903, 2012; in the data active means activity score above about 55%;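 further: parasites and compound incubated about four days before reading; 0% = median of neutral control wells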
Active calls of the source: *; . = no result shown. The sample as a whole holds a higher share of hits than the screen did.

SMILES | INS-1E rescue | A1 apoptosis 2 | T cruzi HTS
C[C@H]1CN([C@@H](C)CO)C(=O)Cc2cc(NC(=O)Cc3cn(C)c4ccccc34)ccc2O[C@H]1CN(C)Cc1ccc(Cl)c(Cl)c1 | -1 | 0 | 60*
COc1ccc(CN(C)C[C@H]2OCCCC[C@@H](C)Oc3ccc(NC(=O)Nc4ccc(C(F)(F)F)cc4)cc3C(=O)N([C@H](C)CO)C[C@@H]2C)cc1 | -33 | . | 67*
C[C@H](CO)N1C[C@H](C)[C@H](CN(C)Cc2ccc3c(c2)OCO3)Oc2ncc(-c3cc4ccccc4o3)cc2C1=O | . | -2 | 78*
C[C@H](CO)N1C[C@H](C)[C@H](CN(C)S(=O)(=O)c2cn(C)cn2)Oc2ccc(NS(=O)(=O)c3ccc(F)cc3)cc2C1=O | . | . | -1
Cc1noc(C)c1NC(=O)Nc1ccc2c(c1)C(=O)N([C@H](C)CO)C[C@@H](C)[C@@H](CN(C)Cc1ccc(-c3ccccc3)cc1)O2 | -9 | . | 4
Cc1ccc(S(=O)(=O)N(C)C[C@@H]2Oc3ccc(NS(=O)(=O)c4cn(C)cn4)cc3C(=O)N([C@H](C)CO)C[C@@H]2C)cc1 | . | -1 | 3
CC(C)NC(=O)Nc1cccc2c1O[C@@H](CN(C)Cc1ccc(C(=O)Nc3ccccc3N)cc1)[C@@H](C)CN([C@@H](C)CO)C2=O | -15 | 1 | 27
C[C@H]1CN([C@@H](C)CO)C(=O)c2cccc(NS(=O)(=O)c3ccccc3)c2O[C@H]1CN(C)Cc1ccc(C(=O)Nc2ccccc2N)cc1 | -10 | -1 | 53
C[C@@H]1CN([C@@H](C)CO)C(=O)c2cccc(NC(=O)Nc3ccc4c(c3)OCO4)c2O[C@@H]1CN(C)Cc1ccc(C(=O)O)cc1 | 3 | . | -17
Cc1noc(C)c1NC(=O)N(C)C[C@@H]1Oc2ccc(NC(=O)c3ccncc3)cc2CC(=O)N([C@@H](C)CO)C[C@@H]1C | 6 | 1 | -26
Cc1ccc(S(=O)(=O)Nc2ccc3c(c2)CC(=O)N([C@H](C)CO)C[C@@H](C)[C@@H](CN(C)Cc2ccc(Cl)c(Cl)c2)O3)cc1 | -51 | . | 71*
C[C@@H]1CN([C@H](C)CO)C(=O)Cc2cc(NC(=O)C3CCCCC3)ccc2O[C@@H]1CN(C)Cc1ccc(Cl)c(Cl)c1 | -78 | . | 57*
C[C@@H]1CN([C@@H](C)CO)C(=O)c2cccc(NC(=O)c3ccncc3)c2O[C@@H]1CN(C)Cc1ccccc1 | -1 | . | -18
C[C@@H]1CN([C@H](C)CO)C(=O)c2cc(NC(=O)Nc3ccccc3)ccc2O[C@H]1CN(C)S(=O)(=O)c1ccc(Cl)cc1 | -6 | . | 0
COc1cc(Cl)c(/C=N\NC(=O)CCCCC(=O)NO)c(Cl)c1OC | 68* | -1 | 18
C[C@@H]1CN([C@@H](C)CO)C(=O)c2cc(NC(=O)Nc3ccc(C(F)(F)F)cc3)ccc2O[C@H]1CN(C)Cc1ccc(C(=O)Nc2ccccc2N)cc1 | 2 | . | 39
C[C@H](CO)N1C[C@H](C)[C@H](CN(C)Cc2ccc3c(c2)OCO3)Oc2c(NC(=O)Nc3ccc(F)cc3)cccc2C1=O | -22 | . | 50
COc1ccc([Si](C)(C)[C@@H]2[C@@H](CCn3cc(CCO)nn3)O[C@]3(C(=O)N(C)c4ccccc43)[C@H]2C)cc1 | . | 1 | .
C[C@@H]1CCCCO[C@@H](CN(C)S(=O)(=O)c2ccccc2)[C@H](C)CN([C@@H](C)CO)C(=O)c2cc(NC(=O)Nc3ccc(F)cc3)ccc2O1 | . | -1 | .
C[C@@H]1CN([C@@H](C)CO)C(=O)c2cccc(NC(=O)CCCCCC(=O)Nc3ccccc3N)c2O[C@@H]1CN(C)Cc1ccc(Oc2ccccc2)cc1 | 14 | . | 59*
C[C@H]1CN([C@@H](C)CO)C(=O)Cc2cc(NC(=O)Cc3ccccc3)ccc2O[C@H]1CN(C)Cc1ccc(C(F)(F)F)cc1 | 13 | -1 | 69*
CNC[C@H]1Oc2c(NC(=O)C3CCOCC3)cccc2C(=O)N([C@H](C)CO)C[C@H]1C | 3 | 0 | -9
COC(=O)CCCCCCC(=O)NN=C1CCCC1 | 5 | 1 | -5
C[C@@H]1CN([C@H](C)CO)C(=O)Cc2cc(NS(=O)(=O)c3ccc(F)cc3)ccc2O[C@H]1CN(C)Cc1ccc(Cl)c(Cl)c1 | -25 | . | 77*
Cc1noc(C)c1NC(=O)N(C)C[C@H]1Oc2c(NC(=O)C3CC3)cccc2C(=O)N([C@H](C)CO)C[C@H]1C | 14 | . | -17
Cc1ccc(S(=O)(=O)N(C)C[C@@H]2Oc3ccc(NC(=O)Cc4cn(C)c5ccccc45)cc3CC(=O)N([C@@H](C)CO)C[C@@H]2C)cc1 | -17 | . | 7
COc1cccc(-c2cnc3c(c2)C(=O)N([C@H](C)CO)C[C@H](C)[C@H](CN(C)S(=O)(=O)c2ccc(C#N)cc2)O3)c1 | -17 | 1 | 22
C[C@H](CO)N1C[C@H](C)[C@H](CN(C)S(=O)(=O)c2ccccc2)Oc2ccc(NS(=O)(=O)c3ccc(F)cc3)cc2C1=O | -5 | -1 | 58*
C[C@H](CO)N1C[C@H](C)[C@H](CN(C)C(=O)Nc2cccc3ccccc23)Oc2ccc(NC(=O)Cc3ccccc3)cc2CC1=O | 18 | . | -19

Bioassay records (PubChem)
